Data published in ChEMBL document CHEMBL5107948, “Activity-based protein profiling reveals deubiquitinase and aldehyde dehydrogenase targets of a cyanopyrrolidine probe” (RSC Med Chem, 2021).
Calls of active or inactive are those of the source. No cut-off for these calls is given here.

Tests used:
[1] = molecular target: T1, Ubiquitin carboxyl-terminal hydrolase 30 (Homo sapiens) (UniProt Q70CQ3); test: Inhibition of GST-tagged recombinant USP30 (unknown origin) using Ub-Lys-TAMRA as substrate at 1 uM incubated for 30 mins by fluorescence polarization assay
T1 sequence (whole entry): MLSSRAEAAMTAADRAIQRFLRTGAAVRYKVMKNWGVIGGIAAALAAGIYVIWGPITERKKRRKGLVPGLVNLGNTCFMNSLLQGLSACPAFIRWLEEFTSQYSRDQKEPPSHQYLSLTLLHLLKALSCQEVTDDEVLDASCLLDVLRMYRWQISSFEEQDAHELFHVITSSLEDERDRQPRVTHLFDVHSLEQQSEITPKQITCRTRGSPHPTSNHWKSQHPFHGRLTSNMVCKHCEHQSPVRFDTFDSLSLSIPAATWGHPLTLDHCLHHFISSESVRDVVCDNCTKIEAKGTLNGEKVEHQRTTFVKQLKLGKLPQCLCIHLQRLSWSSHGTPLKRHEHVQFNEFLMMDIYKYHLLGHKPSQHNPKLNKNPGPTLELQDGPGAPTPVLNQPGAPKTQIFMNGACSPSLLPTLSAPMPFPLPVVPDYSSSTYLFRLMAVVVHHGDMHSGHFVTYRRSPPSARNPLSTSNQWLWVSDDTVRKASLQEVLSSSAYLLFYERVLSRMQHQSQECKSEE

[2] = molecular target: T2, Ubiquitin carboxyl-terminal hydrolase isozyme L5 (Homo sapiens) (UniProt Q9Y5K5); test: Inhibition of UCHL5 in human HEK293 cells using HA-Ub-VME as substrate at 0.1 to 10 uM incubated for 1 hr by immunoblotting analysis; type: cell-based; settings: dose 0.1-10 µM
T2 sequence (whole entry): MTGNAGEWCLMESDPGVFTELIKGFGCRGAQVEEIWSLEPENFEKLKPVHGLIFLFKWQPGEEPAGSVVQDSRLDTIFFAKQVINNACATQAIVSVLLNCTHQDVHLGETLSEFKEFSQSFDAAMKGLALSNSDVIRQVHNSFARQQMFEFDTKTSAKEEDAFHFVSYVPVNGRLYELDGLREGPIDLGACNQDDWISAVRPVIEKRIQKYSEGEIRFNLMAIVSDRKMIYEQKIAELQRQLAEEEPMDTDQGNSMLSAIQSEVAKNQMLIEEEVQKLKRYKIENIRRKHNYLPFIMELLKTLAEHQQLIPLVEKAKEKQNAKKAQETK
In short: (§1)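 Near-confluent HEK293 cells treated with compound in medium for 1 h at 37 °C, lysed in Tris/NP-40/CHAPS buffer with benzonase. Lysate (20 µg) reacted with HA-Ahx-Ahx-Ub-VME (0.5 µg) 15 min at room temperature, boiled 5 min at 95 °C in SDS loading buffer with BME, SDS-PAGE and immunoblot.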

[3] = molecular target: T3, Ubiquitin carboxyl-terminal hydrolase BAP1 (Homo sapiens) (UniProt Q92560); test: Inhibition of BAP1 in human HEK293 cells using HA-Ub-VME as substrate at 0.1 to 10 uM incubated for 1 hr by immunoblotting analysis; type: cell-based; settings: dose 0.1-10 µM; in short: as §1
T3 sequence (whole entry): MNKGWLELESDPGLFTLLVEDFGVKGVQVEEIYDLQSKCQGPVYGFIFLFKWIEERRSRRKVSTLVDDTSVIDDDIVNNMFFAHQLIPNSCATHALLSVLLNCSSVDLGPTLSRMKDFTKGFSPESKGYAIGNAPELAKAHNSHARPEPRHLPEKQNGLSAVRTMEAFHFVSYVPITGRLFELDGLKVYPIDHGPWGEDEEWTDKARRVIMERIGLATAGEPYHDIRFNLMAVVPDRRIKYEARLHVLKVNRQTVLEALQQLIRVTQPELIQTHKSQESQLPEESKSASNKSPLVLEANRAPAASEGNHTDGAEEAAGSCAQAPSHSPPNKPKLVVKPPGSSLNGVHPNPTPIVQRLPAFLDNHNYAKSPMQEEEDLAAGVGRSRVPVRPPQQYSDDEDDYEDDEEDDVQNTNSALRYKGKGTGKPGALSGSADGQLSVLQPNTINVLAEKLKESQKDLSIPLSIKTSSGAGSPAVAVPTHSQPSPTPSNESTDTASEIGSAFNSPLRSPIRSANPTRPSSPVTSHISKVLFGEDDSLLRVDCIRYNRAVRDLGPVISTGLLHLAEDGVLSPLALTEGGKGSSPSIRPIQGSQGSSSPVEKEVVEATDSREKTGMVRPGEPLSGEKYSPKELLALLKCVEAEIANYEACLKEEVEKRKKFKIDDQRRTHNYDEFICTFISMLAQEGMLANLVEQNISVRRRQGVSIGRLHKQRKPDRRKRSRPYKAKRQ

[4] = molecular target: Ubiquitin carboxyl-terminal hydrolase isozyme L1 (Homo sapiens) (UniProt P09936); test: Binding affinity to GST-tagged recombinant UCHL1 (unknown origin) assessed as covalent adduct formation at 13 uM incubated for 1 hr by LC-ESI-MS analysis
[5] = Cytotoxicity against human HEK293 cells assessed as reduction in cell growth incubated for 72 hrs by live-cell time-lapse imaging; type: toxicity, cell-based
In short: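 HEK293 cells, 1,000 per well, seeded 24 h before exposure to 7 serial dilutions, in triplicate. Confluence imaged every 2 h for 72 h by IncuCyte live-cell time-lapse imaging. EC50 from four-parameter dose-response fit; mean ± SD of 12 technical replicates.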

[6] = molecular target: T4, Ubiquitin carboxyl-terminal hydrolase isozyme L3 (Homo sapiens, UniProt P15374); test: Inhibition of GST-tagged recombinant UCHL3 (unknown origin) using Ub-Lys-TAMRA as substrate incubated for 30 mins by fluorescence polarization assay
T4 sequence (P15374 whole entry): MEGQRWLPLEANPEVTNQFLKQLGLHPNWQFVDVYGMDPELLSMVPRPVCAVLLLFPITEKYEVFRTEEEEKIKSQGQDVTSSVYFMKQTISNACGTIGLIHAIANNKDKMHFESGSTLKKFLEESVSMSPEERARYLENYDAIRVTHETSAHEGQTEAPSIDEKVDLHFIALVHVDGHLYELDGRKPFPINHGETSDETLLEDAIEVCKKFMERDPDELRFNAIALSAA
In short: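 Recombinant DUB (UCHL1 or UCHL3 at 5 nM) preincubated 30 min RT with 8-point compound dilutions in Tris pH 7.5/NaCl or Tris pH 7.5 buffer with Tween-20, BSA and 5 mM BME. Ub-Lys-TAMRA (50 nM) added; fluorescence polarization (Ex 540/Em 590 nm) read at once and after 2 h RT. Triplicate; four-parameter IC50.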

[7] = molecular target: Ubiquitin carboxyl-terminal hydrolase isozyme L1 (Homo sapiens) (UniProt P09936); test: Inhibition of UCHL1 in human HEK293 cells using HA-Ub-VME as substrate at 0.1 to 10 uM incubated for 1 hr by immunoblotting analysis; type: cell-based; settings: dose 0.1-10 µM; in short: as §1

Ubiquitin carboxyl-terminal hydrolase isozyme L1 (Homo sapiens), sequence (P09936 whole entry, looked up): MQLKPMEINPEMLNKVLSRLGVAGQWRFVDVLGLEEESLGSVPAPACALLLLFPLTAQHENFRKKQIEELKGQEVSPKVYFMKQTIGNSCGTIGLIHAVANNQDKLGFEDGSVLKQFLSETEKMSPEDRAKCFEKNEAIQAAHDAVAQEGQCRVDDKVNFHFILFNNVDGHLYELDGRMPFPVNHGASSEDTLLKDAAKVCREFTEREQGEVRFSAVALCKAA

inhibition [1]	inhibition [2]	inhibition [3]	Activity [4]	IC50 [6]	inhibition [7]	Compound	EC50 at 72 h [5]
Active	Active	Active	Active	> 10 µM	Active	C#Cc1ccc(-c2cnc(NC(=O)[C@H]3CCN(C#N)C3)s2)cc1	0.35 µM
Active	Active	Active	Active	> 10 µM	Active	N#CN1CC[C@H](C(=O)Nc2ncc(-c3ccccc3)s2)C1	0.73 µM
